A selection: hits, their analogues and other compounds. The true share with any hit is near 3.5%.
RGS4 pot: RGS4 potentiators or activators, primary screen, cell-based, HEK293 M3R inducible RGS4, calcium flux; B-score at 10 µM; AID 463111, 2010; carbachol calcium flux Fluo4; active compounds read low; hit rate 0.92% among 310,000;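 active means B-score of the integrated calcium signal more than 4 SD below the library mean, with starting fluorescence not abnormally high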;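 further: negative B-score means reduced calcium response which marks RGS4 activation or potentiation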
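Also added: carbachol at ECmax as muscarinic agonist stimulus; Assay system: HEK293 cells with stable M3R and inducible RGS4; Timing: overnight RGS4 induction, 30 min dye load 37 °C, 20 min compound RT; Measured by: Fluo4-AM (2 µM) calcium-flux fluorescence, kinetic read.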
MrgX1 ag: agonists of human MrgX1 receptor, primary screen, HEK293 cells, Fluo-4 calcium flux | AID 588627, 2011 | B-score at 10 µM | Fluo-4 calcium fluorescence, agonist mode; active compounds read high | hit rate 0.44% among 310,000 | Mas-related G-protein coupled receptor member X1 (Homo sapiens), Q96LB2;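 active means calcium response B-score plate-corrected fluorescence ratio at least 3 library SD, with starting fluorescence B-score inside 5 SD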
Target sequence (Q96LB2 whole entry, looked up): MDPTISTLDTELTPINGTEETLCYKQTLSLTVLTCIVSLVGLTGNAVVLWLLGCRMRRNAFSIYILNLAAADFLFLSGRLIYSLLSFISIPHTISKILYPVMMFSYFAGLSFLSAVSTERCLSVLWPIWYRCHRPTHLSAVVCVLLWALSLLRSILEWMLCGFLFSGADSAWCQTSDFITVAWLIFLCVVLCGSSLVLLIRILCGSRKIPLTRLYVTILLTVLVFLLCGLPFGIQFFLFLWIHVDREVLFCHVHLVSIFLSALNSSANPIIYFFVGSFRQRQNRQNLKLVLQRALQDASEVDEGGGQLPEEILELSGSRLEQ
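Material – MrgX1-expressing HEK293 cells · Input – 15,000 cells seeded per well · Dosing – compound as first of three additions · Times – overnight seeding, then 1 h dark dye loading · Measured by – kinetic Fluo-4 NW fluorescence of intracellular calcium · Read-out – B-scored fluorescence response ratio · Benchmarks – positive and negative control wells on each plate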
RGS4 inh: RGS4 inhibitors, primary screen, cell-based, HEK293 M3R inducible RGS4, calcium flux; Fluo-4 calcium flux; active compounds read high; triggered by carbachol at its EC20; hit rate 0.45% among 310,000; B-score at 10 µM;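 active means B-score, a plate-corrected calcium signal, over three deviations above library mean, with baseline fluorescence within five deviations of library mean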;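 further: RGS4 expression induced by doxycycline in cells with stable M3 receptor; B-score is computed from the integrated fluorescence ratio over baseline after carbachol; higher B-score means a larger calcium signal and so more RGS4 inhibition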
Target sequence (P49798 whole entry, looked up): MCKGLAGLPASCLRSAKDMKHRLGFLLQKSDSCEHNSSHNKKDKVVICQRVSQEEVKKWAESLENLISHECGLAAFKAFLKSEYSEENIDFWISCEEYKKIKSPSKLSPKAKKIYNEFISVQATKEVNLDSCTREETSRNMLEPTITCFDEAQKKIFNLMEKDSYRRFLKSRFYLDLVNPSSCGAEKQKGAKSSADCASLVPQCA
MrgX1 antag: antagonists of human MrgX1 receptor, primary screen, HEK293 cells, Fluo-4 calcium flux; BAM8-22 antagonism; active compounds read low; hit rate 1.3% among 310,000; Mas-related G-protein coupled receptor member X1 (Homo sapiens), Q96LB2; AID 588676, 2011; B-score at 10 µM;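 active means calcium-response B-score plate-corrected more than 3 library SD below zero, starting fluorescence within 5 deviations, no agonist response on first addition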;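 further: peak minus trough fluorescence over baseline after final BAM8-22 challenge near maximal dose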
MrgX1 PAM: positive allosteric modulators of MrgX1, primary screen, HEK293 cells, Fluo-4 calcium flux. Mas-related G-protein coupled receptor member X1 (Homo sapiens), Q96LB2. hit rate 0.63% among 310,000. B-score at 10 µM. FDSS; active compounds read high;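 active means plate-corrected calcium response at least 3 library SD above typical, normal starting fluorescence, not activating the receptor alone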;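 further: compound read alongside a low EC10 to EC30 dose of BAM8-22 agonist; peak minus trough fluorescence over baseline measured at the second addition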
A number is an active result; n = inactive; x = no result given.

SMILES	RGS4 pot	MrgX1 ag	RGS4 inh	MrgX1 antag	MrgX1 PAM
CN1CCN(C(=O)c2ccccc2NC(=O)c2ccccc2)CC1	n	n	n	n	n
CCN1C=C(Cc2ccc(F)cc2)C2=C(C1)C(c1ccc(F)cc1)C(C#N)=C(N)O2 (stereo not given)	n	n	n	n	n
Cc1ccccc1NC(=S)N(CCN1CCOCC1)Cc1ccccc1F	n	n	n	n	n
O=C(Nc1ccccc1)C1=C[C@H](c2ccccc2)C[C@H](OCc2ccc(CO)cc2)O1	n	n	n	n	7.3
COc1cccc(CC(=O)N(CCC2=CCCCC2)c2c(N)n(Cc3ccccc3)c(=O)[nH]c2=O)c1	n	n	n	n	n
CC(=O)NN1C(=O)/C(=C\c2ccccc2)SC1=S	n	n	n	n	9.46
CCN(CC)c1ccc(S(=O)(=O)N2CCOCC2)cc1NC(=O)COC(=O)/C=C/c1ccc(C)o1	-9.59	n	n	n	n
N#Cc1c(NC(=S)NC(=O)c2ccccc2)sc2c1CCN(CCc1ccccc1)C2	n	58	n	n	n
CCN(CC)S(=O)(=O)c1ccc(NC(=O)CNC2CCCCC2)cc1	n	n	n	n	n
COCCn1c(-c2ccccc2)nc2oc3cc(OC)ccc3c(=O)c2c1=O	n	n	n	n	n
Cc1ccc(NC(=O)NCCCN2CCCC2=O)cc1C	n	n	n	n	n
C#CCOCCOCCOCCNc1nc(N2CCN(C(=O)CCCCCCCCCCNC(=O)[C@H](CCCCN)n3cc(CCO)nn3)CC2)nc(N2CCN(C(=O)CCCCCCCCCCNC(=O)[C@H](CCCCN)n3cc(C[C@@H](C)CC)nn3)CC2)n1	x	82.6	x	n	n
CN(c1cccc(NC(=O)Nc2cccc(Cl)c2)c1)S(C)(=O)=O	n	n	n	-5.2	n
Cc1nnc(SCc2cccc([N+](=O)[O-])c2)s1	-7.08	n	n	n	n
COc1cc2c(cc1OC)-c1cc(NC3CCCCCC3)nc(=O)n1CC2	n	n	n	-6.2	n
COc1cccc2cc(C(=O)CS(=O)(=O)c3ccc(C(C)(C)C)cc3)c(=O)oc12	n	n	n	n	n
CCOc1cc(/C=N/NC(=O)c2nn(C)cc2Br)ccc1OCc1ccccc1	n	n	n	-6.8	n
O=C(CSc1cccc[n+]1[O-])NN(c1ccccc1)c1ccccc1	n	n	n	n	n
O=[N+]([O-])c1ccc(OCC(O)CNC2CCCC2)cc1 (stereo not given)	n	28	n	n	n
Cc1cc(NS(=O)(=O)c2ccc(NC(=O)c3cc(-c4ccccc4Cl)nc4ccccc34)cc2)no1	n	34	n	n	n
COc1ccc(Cc2noc(CN(C)CC(O)c3ccccc3)n2)cc1OC (stereo not given)	n	n	n	-5.21	n
CC1=C(C)CC(C(=O)Nc2ccc(C(=O)N3CCOCC3)cc2)C(C(=O)O)C1 (stereo not given)	n	n	n	n	n
CN(C(=S)NC(=O)c1ccc(Br)o1)c1ccccc1	n	n	n	n	n
COc1ccc(N(Cc2cc3ccc(C)cc3[nH]c2=O)C(=O)C2CCCO2)cc1 (stereo not given)	n	n	n	n	n
COc1cccc(NC(=O)NNC(=O)c2ccc3c(c2)NC(=O)C(C)(C)O3)c1	n	n	n	n	n
SMILES	RGS4 pot	MrgX1 ag	RGS4 inh	MrgX1 antag	MrgX1 PAM
Cn1cc(Cl)c(C(=O)NC(=S)Nc2sc3c(c2C#N)CCCCC3)n1	n	n	n	n	n
CC(=O)Nc1ccc(C(=O)N/N=C/c2ccccc2OC(=O)c2ccc(Cl)cc2)cc1	-7.26	n	n	n	n
CCOC(=O)c1c(C)[nH]c(C2=NNC(=Nc3cccc(Cl)c3)SC2)c1C	n	n	n	n	22
COc1cc(NC(=O)CCc2nnc3ccc(N4CCCCC4)nn23)cc(OC)c1OC	n	n	n	n	n
CCOC(=O)c1ccc(COC(=O)c2ccc3c(c2)-c2ccccc2C3=O)cc1	n	n	n	n	n
CCN(CC)CCCNC(=S)N1CCC(c2nc3ccccc3[nH]2)CC1	n	n	n	n	n
COc1ccc(CNC(=O)C(C)n2nc(C)n3c(cc4occc43)c2=O)cc1 (stereo not given)	n	n	n	-8.1	n
CCc1ccc(/C=N/NC(=O)c2nnn(-c3nonc3N)c2CN2CCOCC2)cc1	n	n	n	n	n
Cc1ncc(CO)c(/C=N/NC(=S)Nc2ccc(Cl)c(Cl)c2)c1O	n	n	n	-9.6	n
CCN1CCCC1CNC(=O)c1ccc(Sc2ccc(F)cc2)c([N+](=O)[O-])c1 (stereo not given)	-9.93	n	n	n	n
Cc1ccc(/C=C2\C(=O)ON=C2c2ccccc2)o1	n	n	n	n	n
CCOC(=O)/C(C#N)=C\c1ccc2c(c1)OCO2	n	n	n	n	n
Cc1ccc(-c2c[nH]c(=S)n2-c2ccccc2F)cc1	n	n	n	n	n
Cc1cccc(N=C2C(=O)Nc3c(Cl)cccc32)c1	n	28	n	n	n
CS(=O)(=O)N1N=C(c2ccc3nccnc3c2)CC1c1ccccc1 (stereo not given)	n	n	n	n	6.5
CCN(CC)C1CCN(C(=O)c2cc(COc3ccc(F)cc3Cl)on2)C1 (stereo not given)	-7.03	n	n	n	n
O=[N+]([O-])c1nn(-c2ccc3c(c2)OCCO3)n(O)c1=NC1CCN(Cc2ccccc2)CC1	n	n	n	-5.1	n
C=CC[n+]1c(-c2ccccc2)csc1NC(C)(C)C	n	n	n	-4.94	n
OC[C@@H](O)[C@@H](O)[C@H](O)[C@H](O)CO	n	n	n	n	n
Cc1c(CC(=O)O)c(=O)oc2c(C)c(OCc3ccc(F)cc3F)ccc12	n	n	n	n	n
O=C(Nc1ccnc(=O)[nH]1)c1sc2ccccc2c1Cl	n	n	n	n	n
Cc1cccc(-c2noc(Cc3ccccc3)n2)c1	n	n	n	-8.2	n
Cc1cccc(C)c1NC(=O)COC(=O)c1cccc2c1C(=O)c1ccccc1C2=O	n	n	n	n	n
c1ccc(CN2CCN(CCOCCOc3ccc4c(c3)CCC4)CC2)cc1	n	n	n	-5.6	n
Cc1ccc(C(CNS(=O)(=O)c2ccc(Br)cc2)N2CCN(C)CC2)cc1 (stereo not given)	n	n	n	n	n
CCOc1ccc(C2C(C#N)=C(N)SC(N)=C2C#N)c(OCC)c1	n	n	n	n	n
CN1CCCc2cc3c(C(F)(F)F)cc(=O)oc3nc21	-8	n	n	n	n

High-throughput results deposited in PubChem BioAssay by Johns Hopkins Ion Channel Center.
